Bioassay records: PubChem BioAssay, The Scripps Research Institute Molecular Screening Center
Rows were chosen to be rich in hits. Some 2.9% of all compounds tested hit in one or more screens of this group.
CHO parental Ca: counter-screen for OX1R antagonists: effect in parental CHO cells; parental CHO-K1, ATP-induced calcium, Fluo-8 fluorescence; inhibition, % at 5.6 µM; hit rate 0.63% among 330,000; AID 463079;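 active = inhibition above that plate's mean sample inhibition plus 3 SD, cut at about 26% in these data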
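Assay system – parental CHO cells · Reagent – ATP stimulus · Detection – intracellular calcium via Fluo-8 no-wash fluorescent dye · Evaluation – percent inhibition of ATP-evoked calcium rise, normalized to controls · Controls – ATP wells versus no-ATP DMSO wells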
CHO-K1 Ca PAM: counter-screen for M1 PAMs: effect in parental CHO-K1 cells | ATP EC20, Fluo-8 calcium fluorescence; 0% at ATP EC20, 100% at ATP max | activation, % at 3 µM | hit rate 0.02% among 360,000 | AID 602247;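 active = activation above the run cutoff, the mean activation of all test compounds plus 3 SD, cut at about 40% in these data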;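 note: peak over basal fluorescence ratio in a 140 s read after ATP addition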
CHO-K1 Ca antag: counter-screen for M1 antagonists: effect in parental CHO-K1 cells; ATP-induced calcium, Fluo-8 fluorescence; inhibition, % at 3 µM; hit rate 0.6% among 360,000; AID 602250;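 active = inhibition above a per-plate cutoff, the plate's mean sample inhibition plus 3 SD, cut at about 24% in these data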
OX1R antag-1: blocks the human orexin 1 receptor. O43613. OX1R-expressing cells, FRET antagonist read-out. inhibition, % at 6.6 µM. hit rate 1.8% among 330,000; in the data active = inhibition mostly above about 38%, no sharp cut-off; inactive = mostly below about 40%
Target sequence (O43613 whole entry, looked up): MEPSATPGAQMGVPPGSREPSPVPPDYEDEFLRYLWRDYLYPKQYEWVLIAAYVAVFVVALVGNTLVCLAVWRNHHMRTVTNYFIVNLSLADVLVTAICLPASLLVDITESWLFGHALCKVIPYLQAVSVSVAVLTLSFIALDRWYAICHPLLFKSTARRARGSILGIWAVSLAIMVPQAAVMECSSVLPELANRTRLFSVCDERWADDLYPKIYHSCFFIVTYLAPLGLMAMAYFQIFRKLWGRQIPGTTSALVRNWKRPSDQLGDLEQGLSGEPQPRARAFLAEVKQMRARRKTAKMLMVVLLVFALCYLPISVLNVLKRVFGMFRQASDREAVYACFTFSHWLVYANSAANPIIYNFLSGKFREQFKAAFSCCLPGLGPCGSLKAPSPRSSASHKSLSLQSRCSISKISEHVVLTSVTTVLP
OX1R antag-2: blocks the human orexin 1 receptor. inhibition, % at 5 µM. hit rate 0.43% among 330,000. CHO/OX1R cells, Fluo-8 calcium fluorescence, orexin A. AID 434989. O43613;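 active = inhibition above its plate's threshold, mean inhibition of all tested compounds on the plate plus 3 SD, cut at about 37% in these data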
CHO-K1 Ca ag: nonselective activator or artifact in parental CHO-K1 cells; Fluo-8 calcium fluorescence; scaled to maximal ATP response, vehicle zero; hit rate 0.48% among 360,000; AID 602248; activation, % at 3 µM; in the data active = activation above about 15%;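 note: untransfected CHO-K1 host cells lacking M1 receptor as counterscreen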
Hits are given with their value; . = inactive; / = no result given.

SMILES	CHO parental Ca	CHO-K1 Ca PAM	CHO-K1 Ca antag	OX1R antag-1	OX1R antag-2	CHO-K1 Ca ag
COc1cc(-c2c(NC(=O)c3ccco3)oc3ccccc3c2=O)cc(OC)c1OC	.	.	.	.	.	.
O=[N+]([O-])c1ccc(N(CC2CO2)S(=O)(=O)c2ccccc2)cc1 (centres undefined)	.	.	.	.	.	.
O=C(COC(=O)c1cc([N+](=O)[O-])ccc1N1CCOCC1)Nc1c(Cl)cccc1Cl	.	.	.	54	.	.
COC(=O)C1=C(C)NC2=C(C(=O)CC(C)(C)C2)C1c1cn(Cc2ccc(Br)cc2)nc1-c1ccccc1 (centres undefined)	.	.	.	.	.	.
COc1ccc(CCNC(=O)c2ccc(=O)[nH]n2)cc1OC	39.6	.	.	.	.	.
CCOC(=O)Cn1c(=O)oc2cc(S(=O)(=O)NCCc3ccc(C)cc3)ccc21	.	.	.	.	.	.
CC(=O)Cc1c(C(=O)O)c(C)nn1-c1ccccc1	.	.	26	.	.	.
COc1ccc(Nc2ccc(N3C(=O)CC(C)C3=O)cc2[N+](=O)[O-])cc1OC (centres undefined)	.	.	.	40.1	.	.
Cc1cc(C)nc(N2CCCC(C(=O)NC(C)C)C2)n1 (centres undefined)	.	.	.	.	.	.
COc1ccc(CNCc2cc3c(cc2[N+](=O)[O-])OCO3)cc1	.	.	.	44	.	.
Cc1ccccc1NC(=O)N1CCCC(c2nc(-c3ccc(C(C)C)cc3)no2)C1 (centres undefined)	.	.	.	.	.	16.7
O=C(N/N=C/c1cccc2ccccc12)c1cc2ccccc2o1	/	.	.	/	/	.
CC(C)(C)c1ccc(OCC(=O)Nc2ccncc2)cc1	.	.	.	.	.	.
COc1ccccc1N1CCN(C(=O)C2CCCN(S(=O)(=O)c3ccc4c(c3)oc(=O)n4C)C2)CC1 (centres undefined)	.	.	.	.	.	21
COc1ccccc1NC(=O)Cn1c(C)cc(=O)c2cccc(OC)c21	.	.	.	.	.	.
COc1cc(/C=C/c2[nH]c(=O)[nH]c(=O)c2[N+](=O)[O-])cc([N+](=O)[O-])c1O	.	.	.	63	.	.
Cc1ccc(C)c(NC(=O)C2CCCN2/C=C/C(=O)C(F)(F)F)c1 (centres undefined)	.	.	26	.	.	.
CCOc1ncccc1C(=O)NC(C)CCc1ccccc1 (centres undefined)	/	.	.	/	/	18.6
O=C(NCCc1ccccc1)c1ccc2c(=O)[nH]c3c(C(=O)NCC4CCCO4)sc(=S)n3c2c1 (centres undefined)	.	.	.	51.6	.	.
COc1cccc(C(=O)NCCS(=O)(=O)NCc2ccco2)c1	.	.	37	.	.	.
COc1ccc(/C=N/NC(=O)c2nnn(-c3nonc3N)c2-c2cccc(OC)c2)cc1	.	.	.	.	.	.
O=C(CSc1n[nH]c(-c2ccncc2)n1)Nc1ccccc1	.	.	.	.	.	.
CN(C(=O)CN1C(=O)S/C(=C\c2ccccc2Cl)C1=O)C1CCS(=O)(=O)C1 (centres undefined)	.	.	28	.	.	.
COc1ccc(CCNC(=O)c2cc(-c3ccncc3)nc3ccc(S(=O)(=O)N4CCOCC4)cc23)cc1OC	.	.	.	.	.	.
NC(=O)CN1CCN(CCN2C(=O)c3cccc4cccc(c34)C2=O)CC1	.	.	.	42	.	.
SMILES	CHO parental Ca	CHO-K1 Ca PAM	CHO-K1 Ca antag	OX1R antag-1	OX1R antag-2	CHO-K1 Ca ag
CN(CC(=O)Nc1cccc(F)c1)CC(=O)Nc1cc(S(=O)(=O)N2CCOCC2)ccc1Cl	.	.	.	.	.	.
CC(=O)CC1c2cc(F)ccc2C=C(c2ccsc2)N1c1ccc(-c2cccnc2)cc1 (centres undefined)	/	.	.	/	/	.
Cc1ccc(Nc2nc(N)nc(N)c2N=O)cc1Cl	/	.	.	/	/	36
NC(=O)NC(=O)COC(=O)c1ccccc1Oc1ccccc1	.	.	.	.	.	.
CC(OC(=O)c1ccccc1Nc1ccc(SC(F)F)cc1)C(N)=O (centres undefined)	46.5	.	.	.	.	.
Cc1oc2c(c1C(=O)N1CCC(C)CC1)C(=O)c1ccccc1C2=O	.	/	/	66.7	.	/
COC(=O)c1ccc(C[n+]2ccccc2)cc1	.	.	24	.	.	.
Cc1ccc(OCC(=O)Nc2ccncc2)c(C)c1	.	.	29	.	.	.
Nc1ccc(NC(=O)c2ccccc2)c2c1C(=O)c1ccccc1C2=O	.	.	26	.	.	.
CN(c1nc(-c2ccc(Br)cc2)cs1)C1CCS(=O)(=O)C1 (centres undefined)	.	.	.	.	.	.
N#Cc1c(C(F)(F)F)cc(-c2ccccc2)n(N)c1=O	.	.	31	.	.	.
NS(=O)(=O)c1ccc(CCNC(=O)c2cccc([N+](=O)[O-])c2)cc1	.	.	.	.	.	.
C=CCN(C(=O)CCC(=O)Nc1cc(C)on1)C(C(=O)NC1CCCC1)c1ccc(OC)cc1OC (centres undefined)	.	.	.	.	.	.
O=C(C#Cc1ccccc1)c1cccc([N+](=O)[O-])c1	36	.	.	.	.	.
CC1(C)CC(NS(=O)(=O)c2ccc(S(N)(=O)=O)cc2)CC(C)(C)N1	.	.	.	.	.	.
CCc1ccc(OCCSc2nc3ccccc3n2CCC(=O)O)cc1	.	.	.	.	.	.
CCOC(=O)c1ccc(NC(=S)N2CCSC2c2ccc(OC)cc2)cc1 (centres undefined)	.	.	.	.	.	.
CCC(C)n1c(=N)c(C#N)cc2c(=O)n3cc(C)ccc3nc21 (centres undefined)	.	.	.	.	.	.
O=[N+]([O-])c1c(N2CCN(CCO)CC2)nc2ccccn12	.	.	.	70	.	.
Cc1nnc(SCC(=O)Nc2ncc(S(=O)(=O)c3ccc([N+](=O)[O-])cc3)s2)s1	.	44	.	.	.	.
COc1ccccc1N1CCN(c2ccc(N3C(=O)CCC3=O)cc2[N+](=O)[O-])CC1	57.3	.	.	.	.	.
O=S1(=O)C[C@H](N2CC[C@@H](O)C2)[C@@H](COCc2ccccc2)N1	/	.	27	/	/	.
CN(C)c1ccc(/C=C/C(=O)c2ccccc2O)cc1	37.8	.	.	.	.	.
CCOc1ccc(CN(C(=O)c2cc(=O)c3cc(C)cc(C)c3o2)C2CCS(=O)(=O)C2)cc1 (centres undefined)	.	.	.	.	.	.
O=C(COC(=O)c1cc([N+](=O)[O-])ccc1N1CCOCC1)Nc1cccc(F)c1	.	.	.	71	.	.
CC(=O)Nc1cccc(NC(=O)c2cccc3cccnc23)c1	.	.	.	71	.	.
